{"source": "the RNAGym collection of RNA variant scans (doi:10.1002/anie.201605470)", "parents": {"B1": {"name": "Osa-1-4 twister ribozyme (parent)", "chain": "CCGCCUAACACUGCCAAUGCCGGUCCCAAGCCCGGAUAAAAGUGGAGGGGGCGG"}}, "data": [{"variants_of": "B1", "test": "self-cleavage, relative activity (ratio to wild type); higher = more cleavage; co-transcriptional", "method_in_brief": "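A DNA template encoding a 54-nucleotide twister ribozyme from Oryza sativa was made so that each of the 48 positions downstream of the cleavage site carried 97 % wild-type base and 1 % of each other base. Transcription in vitro ran for 2 h at 37 °C, during which the ribozyme could cleave itself. Reverse transcription used a template-switching oligonucleotide, and the products were PCR-amplified and deep-sequenced. Each read was scored as cleaved or uncleaved by whether upstream sequence was present, and relative activity is the fraction cleaved normalised to wild type.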", "values": [{"variant": "CCGCCUAAUACUGCCAAUGCCGAUCCCAAGCCCGGAUAAAAGUGGAGGGGGCGG", "note": "[C9U G23A]", "self-cleavage": 0.12}, {"variant": "CCGCCUAAUACUGCCAAUGCCGUUCCCAAGCCCGGAUAAAAGUGGAGGGGGCGG", "note": "[C9U G23U]", "self-cleavage": 0.03}, {"variant": "CCGCCUAAUACUGCCAAUGCCGCUCCCAAGCCCGGAUAAAAGUGGAGGGGGCGG", "note": "[C9U G23C]", "self-cleavage": 0.03}, {"variant": "CCGCCUAAUACUGCCAAUGCCGGUCCCAAGCCCGGAUAAAAGUGGACGGGGCGG", "note": "[C9U G47C]", "self-cleavage": 0.02}, {"variant": "CCGCCUAAUACUGCCAAUGCCGGUCCCAAGCCCGGAUAAAAGUGGAUGGGGCGG", "note": "[C9U G47U]", "self-cleavage": 0.06}, {"variant": "CCGCCUAAUACUGCCAAUGCCGGUCCCAAGCCCGGAUAAAAGUGGAAGGGGCGG", "note": "[C9U G47A]", "self-cleavage": 0.06}, {"variant": "CCGCCUAAGACUGCCAAUGCCGGUCCCAAGCCCGGAUAAAAGUGGAGGGCGCGG", "note": "[C9G G50C]", "self-cleavage": 0.59}, {"variant": "CCGCCUAAGACUGCCAAUGCCGGUCCCAAGCCCGGAUAAAAGUGGAGGGUGCGG", "note": "[C9G G50U]", "self-cleavage": 0.84}, {"variant": "CCGCCUAAGACUGCCAAUGCCGGUCCCAAGCCCGGAUAAAAGUGGAGGGAGCGG", "note": "[C9G G50A]", "self-cleavage": 0.48}, {"variant": "CCGCCUAAUACUGCCAAUGCCGGUCCCAAGCCCGGAUAAAAGUGGAGGCGGCGG", "note": "[C9U G49C]", "self-cleavage": 0.04}, {"variant": "CCGCCUAAUACUGCCAAUGCCGGUCCCAAGCCCGGAUAAAAGUGGAGGAGGCGG", "note": "[C9U G49A]", "self-cleavage": 0.06}, {"variant": "CCGCCUAAUACUGCCAAUGCCGGUCCCAAGCCCGGAUAAAAGUGGAGGUGGCGG", "note": "[C9U G49U]", "self-cleavage": 0.05}, {"variant": "CCGCCUAAUACUGCCAAUGCCCGUCCCAAGCCCGGAUAAAAGUGGAGGGGGCGG", "note": "[C9U G22C]", "self-cleavage": 0.03}, {"variant": "CCGCCUAAUACUGCCAAUGCCAGUCCCAAGCCCGGAUAAAAGUGGAGGGGGCGG", "note": "[C9U G22A]", "self-cleavage": 0.68}, {"variant": "CCGCCUAAUACUGCCAAUGCCUGUCCCAAGCCCGGAUAAAAGUGGAGGGGGCGG", "note": "[C9U G22U]", "self-cleavage": 0.26}, {"variant": "CCGCCUAAGACAGCCAAUGCCGGUCCCAAGCCCGGAUAAAAGUGGAGGGGGCGG", "note": "[C9G U12A]", "self-cleavage": 0.13}, {"variant": "CCGCCUAAGACCGCCAAUGCCGGUCCCAAGCCCGGAUAAAAGUGGAGGGGGCGG", "note": "[C9G U12C]", "self-cleavage": 0.1}, {"variant": "CCGCCUAAGACGGCCAAUGCCGGUCCCAAGCCCGGAUAAAAGUGGAGGGGGCGG", "note": "[C9G U12G]", "self-cleavage": 0.11}, {"variant": "CCGCCUAAGACUGCCAAUGCCGGUCCCAAGCCCGAAUAAAAGUGGAGGGGGCGG", "note": "[C9G G35A]", "self-cleavage": 0.47}, {"variant": "CCGCCUAAGACUGCCAAUGCCGGUCCCAAGCCCGUAUAAAAGUGGAGGGGGCGG", "note": "[C9G G35U]", "self-cleavage": 0.44}, {"variant": "CCGCCUAAGACUGCCAAUGCCGGUCCCAAGCCCGCAUAAAAGUGGAGGGGGCGG", "note": "[C9G G35C]", "self-cleavage": 0.16}, {"variant": "CCGCCUAAGACUGCCAAUGCCGGUCCCAAGCCCGGAUAAAAGUGGAGGGGUCGG", "note": "[C9G G51U]", "self-cleavage": 0.12}, {"variant": "CCGCCUAAGACUGCCAAUGCCGGUCCCAAGCCCGGAUAAAAGUGGAGGGGACGG", "note": "[C9G G51A]", "self-cleavage": 0.23}, {"variant": "CCGCCUAAGACUGCCAAUGCCGGUCCCAAGCCCGGAUAAAAGUGGAGGGGCCGG", "note": "[C9G G51C]", "self-cleavage": 0.06}, {"variant": "CCGCCUAAGACUGCCAAUGCCGGUCCCAAGCCCGGAUAAAAGUGGAGGAGGCGG", "note": "[C9G G49A]", "self-cleavage": 0.09}, {"variant": "CCGCCUAAGACUGCCAAUGCCGGUCCCAAGCCCGGAUAAAAGUGGAGGCGGCGG", "note": "[C9G G49C]", "self-cleavage": 0.06}, {"variant": "CCGCCUAAGACUGCCAAUGCCGGUCCCAAGCCCGGAUAAAAGUGGAGGUGGCGG", "note": "[C9G G49U]", "self-cleavage": 0.09}, {"variant": "CCGCCUAAUACUGCCAAUCCCGGUCCCAAGCCCGGAUAAAAGUGGAGGGGGCGG", "note": "[C9U G19C]", "self-cleavage": 0.05}, {"variant": "CCGCCUAAUACUGCCAAUACCGGUCCCAAGCCCGGAUAAAAGUGGAGGGGGCGG", "note": "[C9U G19A]", "self-cleavage": 0.26}, {"variant": "CCGCCUAAUACUGCCAAUUCCGGUCCCAAGCCCGGAUAAAAGUGGAGGGGGCGG", "note": "[C9U G19U]", "self-cleavage": 0.08}, {"variant": "CCGCCUAAGACUGCCAAUGCCGGUCCCAAGCCCGGAUAAAAGUGGAGGGGGCCG", "note": "[C9G G53C]", "self-cleavage": 0.05}, {"variant": "CCGCCUAAGACUGCCAAUGCCGGUCCCAAGCCCGGAUAAAAGUGGAGGGGGCAG", "note": "[C9G G53A]", "self-cleavage": 0.48}, {"variant": "CCGCCUAAGACUGCCAAUGCCGGUCCCAAGCCCGGAUAAAAGUGGAGGGGGCUG", "note": "[C9G G53U]", "self-cleavage": 0.14}, {"variant": "CCGCCUAAUACUGCCAAUGCCGGUCCCAAGCCCGCAUAAAAGUGGAGGGGGCGG", "note": "[C9U G35C]", "self-cleavage": 0.21}, {"variant": "CCGCCUAAUACUGCCAAUGCCGGUCCCAAGCCCGUAUAAAAGUGGAGGGGGCGG", "note": "[C9U G35U]", "self-cleavage": 0.59}, {"variant": "CCGCCUAAUACUGCCAAUGCCGGUCCCAAGCCCGAAUAAAAGUGGAGGGGGCGG", "note": "[C9U G35A]", "self-cleavage": 0.53}, {"variant": "CCGCCUAAUACUGCCAAUGCCGGUCCCAAGCCCAGAUAAAAGUGGAGGGGGCGG", "note": "[C9U G34A]", "self-cleavage": 0.41}, {"variant": "CCGCCUAAUACUGCCAAUGCCGGUCCCAAGCCCCGAUAAAAGUGGAGGGGGCGG", "note": "[C9U G34C]", "self-cleavage": 0.11}, {"variant": "CCGCCUAAUACUGCCAAUGCCGGUCCCAAGCCCUGAUAAAAGUGGAGGGGGCGG", "note": "[C9U G34U]", "self-cleavage": 0.28}, {"variant": "CCGCCUAAUACUGCCAAUGCCGGUCCCAAGCCCGGAUAAAAGUGGAGAGGGCGG", "note": "[C9U G48A]", "self-cleavage": 0.03}, {"variant": "CCGCCUAAUACUGCCAAUGCCGGUCCCAAGCCCGGAUAAAAGUGGAGUGGGCGG", "note": "[C9U G48U]", "self-cleavage": 0.03}, {"variant": "CCGCCUAAUACUGCCAAUGCCGGUCCCAAGCCCGGAUAAAAGUGGAGCGGGCGG", "note": "[C9U G48C]", "self-cleavage": 0.04}, {"variant": "CCGCCUAAUACUGCCAAUGCCGGUCCCAAGCCCGGAUAAAAGUGUAGGGGGCGG", "note": "[C9U G45U]", "self-cleavage": 0.04}, {"variant": "CCGCCUAAUACUGCCAAUGCCGGUCCCAAGCCCGGAUAAAAGUGCAGGGGGCGG", "note": "[C9U G45C]", "self-cleavage": 0.03}, {"variant": "CCGCCUAAUACUGCCAAUGCCGGUCCCAAGCCCGGAUAAAAGUGAAGGGGGCGG", "note": "[C9U G45A]", "self-cleavage": 0.06}, {"variant": "CCGCCUAAGACUGCCAAUGCCGGUCCCAAGCCCGGAUAAAAGUGCAGGGGGCGG", "note": "[C9G G45C]", "self-cleavage": 0.04}, {"variant": "CCGCCUAAGACUGCCAAUGCCGGUCCCAAGCCCGGAUAAAAGUGAAGGGGGCGG", "note": "[C9G G45A]", "self-cleavage": 0.11}, {"variant": "CCGCCUAAGACUGCCAAUGCCGGUCCCAAGCCCGGAUAAAAGUGUAGGGGGCGG", "note": "[C9G G45U]", "self-cleavage": 0.07}]}]}
